How the values were obtained:
[1] = Eliglustat alone, pharmacokinetics across all three studies; assay type: in vivo, human
Procedure, shortened: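 Test compound given orally to healthy adults as a single dose, then BID. Terminal half-life comes from single-dose plasma profiles by non-compartmental analysis. Plasma was protein-precipitated with acetonitrile containing a 13C internal standard, solid-phase extracted and measured by LC-MS/MS. Steady state was judged by graphical examination of pre-dose (trough) concentrations during repeated dosing.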

Safety assessments = assay type: in vivo, human
Procedure, shortened: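 Open-label study in healthy adults. Safety was monitored after a single dose (Day 1), during multiple doses alone (Days 2–8), and during co-dosing (Days 9–15 with the CYP3A/P-gp inhibitor; Days 9–18 with the CYP2D6 inhibitor). Measures: treatment-emergent AEs, clinical labs, vital signs, physical exams, 12-lead ECG, 12 h continuous telemetry. An AE counted as treatment-related if possibly, probably or definitely related to study drug.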

[2] = concomitant dosing of eliglustat with ketoconazole, Days 9 to 15, N = 33
[3] = ketoconazole study (N = 36), whole study
[4] = multiple-dose eliglustat period, Days 2 to 8, N = 34

With CCCCCCCC(=O)N[C@H](CN1CCCC1)[C@H](O)c1ccc2c(c1)OCCO2 [eliglustat] the half-life ([1]; human, plasma, oral) was 4.2 to 5.11 h, the time to steady-state ([1]; repeated doses of eliglustat, graphical examination of Ctrough values) was “approximately 4 days” and the tolerability (Safety assessments; administered alone and with ketoconazole) was “well tolerated”. For the same compound, the “subjects with dysmenorrhea of moderate intensity” value (Safety assessments; concomitant dosing of eliglustat with ketoconazole) was 3.0%, the “number of AEs” value (Safety assessments; [2]) was 33 AEs and the “subjects with AEs” value (Safety assessments; [2]) was 48.5%. For the same compound, the “subjects reporting AEs related to eliglustat” value (Safety assessments; concomitant dosing with ketoconazole, N = 33) was 36.4%, the “subjects reporting AEs possibly related to both eliglustat and ketoconazole” value (Safety assessments; concomitant dosing, N = 33) was 33.3% and the “subjects reporting treatment-related AEs” value (Safety assessments; following a single dose of eliglustat, Day 1, N = 36) was 5.6%. For the same compound, the QTcF interval prolongation (Safety assessments; ketoconazole study) was “no clinically significant prolongations of QTcF interval”, the “Any adverse event (AE), number of events” value (Safety assessments; [3]) was 58 N and the “Any adverse event (AE), number of subjects” value (Safety assessments; [3]) was 20 (55.6%) N (%). For the same compound, the “Any treatment-related AE, number of events” value (Safety assessments; [3]) was 45 N, the “Any treatment-related AE, number of subjects” value (Safety assessments; [3]) was 15 (41.7%) N (%) and the “Discontinuations due to AE, number of events” value (Safety assessments; [3]) was 0 N. The “Discontinuations due to AE, number of subjects” value (Safety assessments; [3]) was 0 (0.0%) N (%), the “Serious AEs, number of events” value (Safety assessments; [3]) was 0 N and the “Serious AEs, number of subjects” value (Safety assessments; [3]) was 0 (0.0%) N (%). The “Severe AEs, number of events” value (Safety assessments; [3]) was 0 N, the “Severe AEs, number of subjects” value (Safety assessments; [3]) was 0 (0.0%) N (%) and the “subjects with dysmenorrhea of moderate intensity” value (Safety assessments; multiple-dose eliglustat) was 2.9%. The “number of AEs” value (Safety assessments; [4]) was 21 AEs, the “subjects with AEs” value (Safety assessments; [4]) was 32.4% and the “subjects reporting treatment-related AEs” value (Safety assessments; multiple-dose eliglustat, N = 34) was 23.5%. For the same compound, the “subjects with headache of moderate intensity” value (Safety assessments; multiple-dose eliglustat, possibly related to eliglustat, unlikely related to ketoconazole) was 2.9%.

From article PMC6976987 (Molecular Genetics and Metabolism Reports, 2020)
